The structures appear in SMILES notation. Values joined by “and” are separate entries in the source; they are usually repeats but may differ in a detail not shown here. Equal entries are not always repeated. Screen size: about 2,500 compounds; about 1,200 (48%) were called active.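 How the source made its calls: active means mean activation above the low control average plus 3 SD, as set in the primary screen (cut at about 12% in these data); inactive means the rest.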 The set was probably picked from earlier hits. The list shows a part of the results. Some compounds were tested as several samples or in several runs, with calls that do not always agree.

This experiment addresses Troponin I, cardiac muscle (Homo sapiens) + Troponin T, cardiac muscle (Homo sapiens) + Troponin C, slow skeletal and cardiac muscles (Homo sapiens) (UniProt P19429+P45379+P63316). In words: calcium sensitizers of cardiac thin filaments – biochemical, IANBD-TnC fluorescence, triplicate, confirmation (AID 504383).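 Further: 0% = DMSO at 0.472 mM calcium and 100% = DMSO at 2.9 mM calcium.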 The following applies: IANBD-labeled cardiac RTF, Ca2+ sensitivity fluorescence; at 7.2 µM; stronger effect = higher value; scaled from EC20 to saturating calcium; tested at EC20 calcium, 0.472 mM. The gist of the method: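 Material: labelled regulated thin filaments; Reagent: 0.472 mM calcium; Incubation: 15 min compound incubation with filaments at 25 °C; Detection: filament fluorescence intensity; Evaluation: fluorescence increase normalised to calcium controls; Benchmarks: low control EC20 calcium, high control EC100 calcium.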
Consider `O=C(/C=C/c1cccc(F)c1)Nc1cc(S(=O)(=O)N2CCOCC2)ccc1N1CCCC1`, for which the activation is 9.19% (inactive).

On to `O=C(c1ccc2c(=O)n3c(nc2c1)CCCCC3)N1CCN(c2cccc(Cl)c2)CC1`, for which the activation was 0.38% (inactive).

On to `COc1ccc(S(=O)(=O)N2CCSC2)cc1C`, for which the activation is 2.98% (inactive).

In the case of `Oc1ccc2ccc3cccc[n+]3c2c1`, the activation is 68.4% (active).

In the case of `CC1CN(CCCCOc2ccc3ccccc3c2)CC(C)O1` (configuration not stated), the activation is 7.54% (inactive).

Take `CC(=O)c1ccc(S(=O)(=O)Nc2ccc(C(=O)N3CCC3)cc2)cc1`: the activation was 1.58% (inactive).

Turning to `Cc1cccc(N2C(=O)c3cccc4c(N(C)CCO)ccc(c34)C2=O)c1`, the activation was 6.7% (inactive).

Regarding `CN(C)c1ccc(/C=N/N(CCO)C2=NS(=O)(=O)c3ccccc32)cc1`, the activation was 13.5% (active).

For the compound `CCC12CN3CCN(CC(C3)/C1=N\NC(=O)Nc1ccccc1)C2`, the activation is 4.76% (inactive).

With `CCCCN1C(=O)/C(=C/C=C2\SCCN2C)SC1=S`, the activation is 7.61% (inactive).

As for `Cc1cc(Cn2nc(C(=O)NCC3CC3)cc2-c2ccccc2)on1`, the activation is 6.6% (inactive).

Consider `COCCN1C(=O)N[C@@H](c2cccc(C(F)(F)F)c2)C(C(=O)OC)=C1C`, for which the activation was 42.1% (active).

For `O=C(N/N=C/c1ccc2c(c1)OCO2)/C(=C/c1ccc2c(c1)OCO2)NC(=O)c1ccccc1`, the activation is 11.7% (active).

Consider `CN1CCC2(CC1)C1CN(C)CC=C1C(C#N)=C(N)C2(C#N)C#N` (configuration not stated), for which the activation is 1.95% (inactive) and 33.7% (active).

For `CC(C)C12CN(C(=O)c3ccccc3[N+](=O)[O-])CC(C(C)C)(CN(C(=O)c3ccccc3[N+](=O)[O-])C1)C2=O`, the activation was 6.99% (inactive).

Take `CN1CCc2c(sc(/N=C/c3ccco3)c2C(N)=O)C1`: the activation was 10.3% (inactive).

Regarding `COc1ccc(OCC(=O)OCCNC(=O)c2cccnc2)cc1`, the activation is 5.53% (inactive).

Take `O=C(NCCNC(=O)c1cccs1)c1ccco1`: the activation is 40.3% (active).

Take `COc1ccc(N2C(=O)[C@@H]3[C@H](C2=O)[C@H](C(C)=O)N2c4ccccc4C=C[C@@H]32)cc1`: the activation is 9.39% (inactive).

Regarding `CCCCNc1ccc2c3c(cccc13)C(=O)N(CCCC)C2=O`, the activation is 5.54% (inactive).

In the case of `COc1ccc(Br)cc1S(=O)(=O)Nc1ncccc1C`, the activation is 68.3% (active).

Take `O=C(Nc1ccc(Cl)cn1)C1COc2ccccc2O1` (configuration not stated): the activation was 54.7% (active).

In the case of `O=C(O)c1ccccc1-c1ccc(/C=C2\SC(=O)N(c3ccccc3)C2=O)o1`, the activation is 9.01% (inactive).

Take `COCCCn1c(=O)/c(=C\c2ccccc2OC(C)C)s/c1=C(/C#N)C(=O)Nc1ccc(C(=O)O)cc1`: the activation is 8.94% (inactive).

For the compound `CN1C=CC2=C(C#N)C(N)C(C#N)(C#N)C(c3ccccc3)C2C1` (configuration not stated), the activation is 4.16% (inactive).

Turning to `COc1cc(/C=C2\Oc3cc(O)ccc3C2=O)ccc1O`, the activation is -0.13% (inactive).

On to `O=C(Nc1cccc(Cl)c1)c1cc(S(=O)(=O)NCCc2ccc(Cl)cc2)ccc1F`, for which the activation is 13.9% (active).

In the case of `Cc1c(C(=O)NC2CC2)oc2ccccc12`, the activation is 7.6% (inactive).

Turning to `O=C(O)c1ncc(-c2ccccc2)cn1`, the activation was 128% (active).

`CCC(CC)c1nc(C#N)c(NC(C)c2ccccc2)o1` (configuration not stated): the activation was 3.34% (inactive).

For the compound `COc1cc(C2C3CN(C)CC=C3C(C#N)=C(N)C2(C#N)C#N)ccc1OC(C)C` (configuration not stated), the activation was 49.2% (active).

Regarding `N#CC1=C(N)OC2=C(CC/C2=C\c2ccccc2)C1c1ccccc1` (configuration not stated), the activation is 36.3% (active).

In the case of `CCOc1ccccc1C1C(C#N)=C(N)SC(N)=C1C#N`, the activation was 5.25% (inactive).

On to `Nc1ccc2c3c(cccc13)-c1ccccc1-2`, for which the activation was 10% (inactive).

On to `Nc1ccc2c3c(cccc13)C(=O)N(c1ccccc1)C2=O`, for which the activation is 10.9% (inactive).

As to `COc1ccc(C(=O)c2sc3nc(C)cc(-c4cccs4)c3c2N)cc1OC`, the activation was 4.99% (inactive).

Take `COc1cc([N+](=O)[O-])ccc1N/C=C/C(=O)c1cccs1`: the activation was 5.01% (inactive).

As to `CCCCCCNC(=O)C(C#N)c1nc2ccccc2nc1N1CCCC1` (configuration not stated), the activation was 5.18% (inactive).

With `Cc1cc[n+](-c2[nH]c(=O)sc2/C=N/NC([S-])=Nc2ccccc2)cc1`, the activation is 18.3% (active).

For the compound `CCOC(=O)c1c(NC(=O)CSc2nc3cc(Cl)ccc3c(=O)n2Cc2ccco2)sc(C(=O)N(C)C)c1C`, the activation was 9.02% (inactive).

For `O=C(c1cccc(F)c1)N1CCN(C(=O)c2cc(-c3ccc(Cl)cc3Cl)on2)CC1`, the activation was 3.41% (inactive).

On to `O=C(Cn1c(=O)oc2cc(S(=O)(=O)N3CCCC3)ccc21)N1CCc2ccccc2C1`, for which the activation is 10.4% (inactive).

For the compound `CC(=O)Nc1ccc(S(=O)(=O)NCCC(=O)OCC(=O)c2cc(C)ccc2C)cc1`, the activation was 10.1% (inactive).

Turning to `O=C(NCCc1ccc(F)cc1)c1cccc2c1C(=O)c1ccc(N3CCC(Cc4ccccc4)CC3)cc1S2(=O)=O`, the activation is 107% (active).

Turning to `CC1(C)CC2CC(C)(CN2C(=S)Nc2ccccc2F)C1` (configuration not stated), the activation is 3.28% (inactive).

Consider `COc1ccc(/C=C2\Oc3cc(OCC(=O)N4CCC[C@H]4CO)ccc3C2=O)c(OC)c1`, for which the activation is 13.8% (active).

Turning to `CC(O)c1cccc(N=Cc2ccc3ccccc3c2O)c1` (configuration not stated), the activation is 13.9% (active).

With `COc1cc(/C=C(\C#N)C(=O)c2c[nH]c3ccccc23)cc(OC)c1O`, the activation is 5.75% (inactive).

Turning to `Cc1c(O)c(=O)c2ccccc2n1C`, the activation is 16.4% (active).

`COc1ccccc1NS(=O)(=O)c1cc(NC(=O)CCNC(C)=O)ccc1N1CCCCC1`: the activation was 4.68% (inactive).

For the compound `COc1cc(/C=C/C(=O)CC(=O)/C=C/c2ccc(O)c(OC)c2)ccc1O`, the activation was 9.89% (inactive).

As to `CC(=O)Nc1sc2c(c1-c1nc3ccccc3s1)CCN(C(C)C)C2`, the activation was 10.5% (inactive).

As for `CN(C)c1ccc(N=Cc2nc(-c3ccccc3)oc2O)cc1`, the activation is 37.2% (active).

`N#Cc1c(N)oc(-c2ccccc2)c1-c1ccccc1`: the activation was 23.9% (active).

Consider `COc1ccc2noc3c2c1C(=O)c1ccccc1-3`, for which the activation is 3.9% (inactive).

On to `Nc1ccc(S(N)(=O)=O)cc1N`, for which the activation was 600% (active).

As to `COc1cccc(CN2CCNC(=O)C2CC(=O)N(C)Cc2cnccn2)c1OC` (configuration not stated), the activation was 7.66% (inactive).

Turning to `O=C1c2ccccc2-c2onc3ccc(N4CCCC4)c1c23`, the activation is 9.75% (inactive).

For the compound `COC(=O)C1C2CC3c4[nH]c5cc(OC)ccc5c4CCN3CC2CC(OC(=O)CC(C)=O)C1OC` (configuration not stated), the activation was 7.14% (inactive).

`CC(O)Cc1cn([C@@H](CCCCN)C(=O)N2CCNCC2)nn1` (some centres not stated): the activation is 2.6% (inactive).

As for `CCN1/C(=C\c2ccc3cc(C)ccc3[n+]2CC)Sc2cc(C)c(C)cc21`, the activation was 6.91% (inactive).

Regarding `Cc1cc(S(=O)(=O)N2CCCC(C(=O)Nc3ccc(C(=O)O)cc3)C2)ccc1Cl` (configuration not stated), the activation was 41.5% (active).

Consider `COc1ccc(N2C(=O)[C@@H]3[C@H](C2=O)[C@H]2c4ccccc4C=CN2[C@@H]3C(=O)Nc2ccccc2)cc1`, for which the activation was 55.7% (active).

As for `Cc1ccccc1Nc1nnc(SCC(=O)c2cc3ccccc3o2)s1`, the activation was 6.8% (inactive).

Take `COc1cccc(F)c1C(=O)NC(=O)Nc1ccc2nc(C)oc2c1`: the activation was 252% (active).

Take `CCOC(=O)C1(Cc2cccc(OC)c2)CCN(Cc2ccon2)CC1`: the activation is 12.7% (active).

In the case of `COc1ccc(-c2onc3ccc(C(C)=O)cc23)cc1`, the activation is 18% (active).

In the case of `COC(=O)c1sccc1Oc1ccc(Cl)cc1N1C(=O)CCC1=O`, the activation was 8.17% (inactive).

`CC(=O)Nc1ccc2nc3c(=O)n(C)c(=O)n(C)c3nc2c1`: the activation was 18.8% (active).

Take `COc1cc(/C=C2\SC(=Nc3ccccc3)NC2=O)cc(Cl)c1O`: the activation is 3.89% (inactive).

On to `CCc1ccc(C(=O)NNC(=O)c2cccc(N3C(=O)CCC3=O)c2)cc1`, for which the activation was 34.6% (active).

`S=C1NC2=C(CCC/C2=C\c2ccccc2)C(c2ccccc2)N1` (configuration not stated): the activation is 8.03% (inactive).

In the case of `CC(C)c1ccc(N2C(=O)/C(=C/N(C)C)SC2=S)cc1`, the activation was 57.7% (active).

For the compound `O=C(Cc1nc2ccccc2[nH]c1=O)c1ccccc1`, the activation was 8.29% (inactive).

`COc1ccc(N=C2NC(=O)S/C2=C\c2ccc(N(C)C)cc2)cc1`: the activation is 54.9% (active).

Turning to `CCN(CC)c1ccc(/C=C(\C#N)C(N)=S)cc1`, the activation is 45.5% (active).

As to `O=C1N(c2cccc(Cl)c2)C(c2ccccc2)N2CCCN12` (configuration not stated), the activation is 6.5% (inactive).

For the compound `CCN1CCN(Cc2c(O)ccc3c2O/C(=C\C=C\c2ccccc2)C3=O)CC1`, the activation is 65.3% (active).

On to `COc1ccccc1N=C1NC(=O)/C(=C/c2ccc(N(C)C)cc2)S1`, for which the activation was 10.9% (inactive).

`CCn1cc(/C=C/C(=O)Nc2c(C)nn(Cc3ccccc3C)c2C)cn1`: the activation is 7.35% (inactive).

As to `CCN(CC)c1ccc2cc(C(=O)NCc3ccc(F)cc3)c(=N)oc2c1`, the activation was 54.1% (active).

Take `COc1[nH]c(/N=C/c2ccccc2)c(C#N)c1C#N`: the activation is 7.9% (inactive).

Consider `Cc1cccc(NC(=O)Cn2cnc3ccc(S(=O)(=O)N4CCC(C)CC4)cc3c2=O)n1`, for which the activation is 8.56% (inactive).

Consider `COc1ccc(/C=N/NC(=O)c2cc(OC)c(OC)c(OC)c2)cc1CN1CCc2cc(OC)c(OC)cc2C1C` (configuration not stated), for which the activation is 28.3% (active).

Regarding `Cc1cc(NC(=O)/C(C#N)=C/c2ccc(-c3ccc(SC(F)F)cc3)o2)n(-c2ccccc2)n1`, the activation is 659% (active).

Turning to `Cc1cc(/C=C2/C(=O)N(C)C(=S)N2C)ccc1N1CCCC1`, the activation is 106% (active).

Regarding `COc1cc(/C=C2\SC(=O)NC2=O)ccc1Oc1ccc([N+](=O)[O-])cn1`, the activation was 81% (active).

In the case of `C[C@H](CO)N1C[C@H](C)[C@@H](CN(C)C(=O)Nc2ccccc2)Oc2ccc(NC(=O)Nc3ccc4c(c3)OCO4)cc2C1=O`, the activation is 9.67% (inactive).

Take `COc1ccc(Cc2n[nH]c(=O)c3ccccc23)cc1OC`: the activation was 5.9% (inactive).

On to `C=C(C)c1sc(-c2ccc(Cl)cc2)nc1C`, for which the activation was 1.76% (inactive).

In the case of `Cc1cc(C)c(S(=O)(=O)Nc2ccc3[nH]c(=O)[nH]c3c2)c(C)c1`, the activation was 21.2% (active).

Consider `CN(Cc1ccccc1)C(=O)c1[nH]cnc1C(=O)NCc1ccccc1`, for which the activation is 59.9% (active).

Regarding `COc1ccc(N=Cc2c(O)c3ccccc3n2C(C)=O)cc1`, the activation was 13.7% (active).

Take `O=C1c2ccsc2SCCN1Cc1ccc(F)cc1`: the activation was 27.7% (active).

For the compound `COc1ccc(C(=O)O)cc1S(=O)(=O)NCCc1ccccn1`, the activation was 5.17% (inactive).

Consider `CCN(CC)c1ccc2cc(-c3nc(-c4cc5ccccc5oc4=O)cs3)c(=O)oc2c1`, for which the activation is 12% (active).

Consider `CN(C)c1ccc(/C=C2\SC(=O)N(CC(O)Cn3c4ccccc4c4ccccc43)C2=O)cc1` (configuration not stated), for which the activation is 14.3% (active).

The record behind these values is PubChem BioAssay AID504383 (The Scripps Research Institute Molecular Screening Center, 2011).
